# JMJD2C inh – inhibitors of GASC-1 histone demethylase, primary screen, biochemical, fluorescence, DELFIA europium; hit rate 0.069% among 330,000; inhibition, % at 2.35 µM; Lysine-specific demethylase 4C (Homo sapiens), Q9H3R0; GST-JMJD2C(1-420) H3K9me3 demethylation;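 active means more than half of a compound's replicate wells show inhibition beyond 50%, single wells judged on their own value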;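 further: signal counts dimethyl H3K9 product captured on neutravidin plate; 0% = median of DMSO wells and 100% = 0.3 times that DMSO median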
# Target sequence (Q9H3R0 1-420 limits assumed): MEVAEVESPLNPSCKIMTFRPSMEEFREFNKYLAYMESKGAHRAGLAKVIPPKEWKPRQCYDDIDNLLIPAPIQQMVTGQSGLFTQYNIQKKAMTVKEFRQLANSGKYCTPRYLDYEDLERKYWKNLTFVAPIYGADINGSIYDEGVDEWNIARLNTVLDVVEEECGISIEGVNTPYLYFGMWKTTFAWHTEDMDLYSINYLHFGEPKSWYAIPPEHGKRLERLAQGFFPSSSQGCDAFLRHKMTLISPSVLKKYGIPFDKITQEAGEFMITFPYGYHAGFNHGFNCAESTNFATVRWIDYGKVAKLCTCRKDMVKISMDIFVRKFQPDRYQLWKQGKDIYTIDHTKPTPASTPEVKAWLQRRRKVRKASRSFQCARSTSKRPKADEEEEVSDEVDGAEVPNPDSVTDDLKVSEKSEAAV
# NR2E3 ag-1 – NR2E3 agonists in two-hybrid cells, primary screen, cell-based, luminescence, CHO-S, Gal4-NCOR/VP16-NR2E3; Photoreceptor-specific nuclear receptor (Homo sapiens), Q9Y5X4; luciferase; inhibition of corepressor binding, % at 3.98 µM; hit rate 0.35% among 360,000; AID 602229, 2012;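 active means inhibition above the mean of all tested compounds plus 3 SD, cut at about 70% in these data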;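 further: 0% = DMSO with NR2E3 transfected cells and 100% = cells lacking NR2E3 construct; higher means lower luciferase signal from less NR2E3 corepressor binding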
# Jurkat NFkB inh – inhibitors of induced NF-kB luciferase reporter, primary screen, TCR NF-kB activation inhibitor project, cell-based, luminescence, uHTS | Jurkat, PMA/ionomycin-induced NF-kB luciferase reporter | inhibition, % at 4 µM | hit rate 0.53% among 330,000; in the data active means inhibition above about 50%
# NR2E3 ag-2 – inhibitors of NR2E3-RetCOR corepressor binding, primary screen, NR2E3 agonist project, biochemical, TR-FRET, GST-NR2E3, biotin-RetCOR. Photoreceptor-specific nuclear receptor (Homo sapiens), Q9Y5X4. 1536-well. inhibition of corepressor binding, % at 4.78 µM. hit rate 0.12% among 320,000. AID 2300, 2010;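 active means percent inhibition above the cutoff of mean plus 3 SD of all tested compounds, set per screening campaign, cut at about 20% in these data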;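 further: 0% = DMSO wells and 100% = biotin wells as full block of FRET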
#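 Test system: GST-NR2E3 and biotin-RetCOR proteins | Quantity: 1.35 nM GST-tagged NR2E3 final | Medium: Tris pH 7.5 | Also added: 7 nM biotin-RetCOR | Dosing: Compound at 4.8 µM, single dose | Timing: 5 h at 4 °C | Detection: Time-resolved FRET | Read-out basis: Percent inhibition | Benchmarks: Biotin wells as high control, 0.6% DMSO wells as low control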
# 697 NFkB inh – inhibitors of PMA/ionomycin-induced NF-kB reporter, 697 cells, primary screen, B-cell NF-kB inhibitor project, cell-based, luminescence, uHTS. inhibition, % at 4 µM. 697 B-cell NF-kB luciferase reporter, 16 h. hit rate 0.33% among 330,000; in the data active means inhibition above about 35%
# GalR3 antagonist – GalR3 antagonists in HEK293 cells, primary screen, cell-based, fluorescence readout | HEK293 GalR3-CNG cAMP membrane potential fluorescence; galR3 body fused to GalR1 C-terminus | inhibition, % at 3 µM | hit rate 0.44% among 360,000;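 active means inhibition above the screen-wide average plus 3 SD, cut at about 13% in these data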;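 further: forskolin and galanin both at EC90 stimulate the cells; cAMP rise reported by CNG channel membrane potential dye signal; 0% = forskolin plus galanin with DMSO and 100% = forskolin alone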
# NR2E3 ag conf – NR2E3 agonist confirmation in cells, cell-based, luminescence, CHO-S two-hybrid; shares compounds with NR2E3 ag-1; CHO-S mammalian two-hybrid NR2E3-NCOR, luciferase luminescence; inhibition, % at 3.98 µM; AID 624378, 2012; hit rate 51% among 2,300;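 active means average inhibition above a cutoff equal to the mean inhibition of all tested compounds plus one SD, cut at about 70% in these data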;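 further: 0% = DMSO in NR2E3 cells and 100% = DMSO in cells lacking NR2E3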
# GAL4-VP16 luc – GAL4-VP16 reporter modulators, confirmation, counter-screen for NR2E3 agonist project, cell-based, luminescence, CHO-S, high throughput | shares compounds with NR2E3 ag-1 | CHO-S GAL4-VP16 luciferase reporter | AID 624379, 2012 | hit rate 29% among 2,300 | inhibition, % at 3.98 µM;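 active means mean inhibition above a cutoff equal to the average over all tested compounds plus one standard deviation, cut at about 70% in these data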;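 further: luciferase from a UAS reporter driven by GAL4-VP16 transactivation; 0% = DMSO with VP16-transfected cells and 100% = DMSO with cells lacking VP16; higher means less reporter light so more repression of VP16 activity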
# * marks the source's active call; other numbers are inactive results; nt = no result given. Sampled rows, rich in hits. Any-hit rate of the full collection: about 1.5%.
SMILES,JMJD2C inh,NR2E3 ag-1,Jurkat NFkB inh,NR2E3 ag-2,697 NFkB inh,GalR3 antagonist,NR2E3 ag conf,GAL4-VP16 luc
COc1ccc(SC[C@H](Cc2ccccc2)N2CC[C@@H](C(C)(C)C)CCC2=O)cc1,-1.4,8.0,-11.1,-0.7,20.7,-8.3,nt,nt
Cc1nc2ccc(S(=O)(=O)Nc3cccc(-c4nc5cccnc5s4)c3C)cc2s1,20.6,97.5*,-4.5,1.9,-28.9,nt,95.0*,86.3*
Cc1cc(N(CCO)CCO)nc(-n2nc(C)cc2C)n1,-12.6,-5.8,-6.9,-1.0,7.4,5.4,nt,nt
Nc1[nH]c(C(=O)c2ccccc2)c(-c2ccc3c(c2)OCO3)c1C(=O)NCCc1c[nH]c2ccccc12,nt,nt,nt,nt,nt,-3.2,nt,nt
O=C(CCC(=O)N1CCCC(Nc2ccccc2)C1)c1ccc(F)cc1 (configuration not stated),9.1,-15.7,0.6,-1.1,-2.6,-4.6,nt,nt
CC(C)(C)c1ccc(NC(=O)C2=CN3CCS(=O)(=O)N=C3C=C2)cc1,5.6,-23.5,-8.1,-0.4,1.7,1.3,nt,nt
Clc1ccccc1Nc1nc(NCc2ccccc2)nc2ccsc12,nt,62.8,nt,nt,nt,-7.7,50.5,54.5
CC(Sc1nnc(CN2CCCC2)n1Cc1ccccc1)C(=O)Nc1ccc(F)cc1Cl (configuration not stated),nt,-23.9,nt,nt,nt,-4.4,nt,nt
COc1ccc(-c2ccc([C@H]3[C@H]4C=CC[C@@H](C)[C@@H]4C(=O)N3Cc3ccccc3)c(F)c2)cc1,3.5,-18.1,15.0,4.8,9.9,-2.4,nt,nt
O=C(CN1CCN(S(=O)(=O)c2ccccc2)CC1)N1CCc2ccccc21,22.9,5.9,-8.8,2.1,10.7,-4.7,nt,nt
COc1ccc(CCNc2ncnc3[nH]ncc23)cc1OC,-2.8,-21.3,4.8,-0.6,-15.3,-2.3,nt,nt
COc1ccc(N2CCN(S(=O)(=O)c3ccc4c(c3)NC(=O)C(C)S4)CC2)cc1 (configuration not stated),-1.2,64.1,11.6,1.0,-25.5,11.6,37.7,29.1
O=C(COC(=O)/C=C/c1ccco1)NCc1ccccc1Cl,2.3,-11.6,3.5,0.1,11.4,-2.7,nt,nt
Nc1cc(=O)[nH]c(SCc2nnnn2-c2ccc(Cl)cc2)n1,4.3,-20.1,14.3,-2.5,7.4,-4.6,nt,nt
CS(=O)(=O)N1CCc2cc(S(=O)(=O)Nc3ccc4c(c3)OCCO4)ccc21,11.8,52.6,28.5,0.2,-3.1,-3.4,43.9,33.1
CC(C)C1Nc2c(O)cc(Cl)c([N+](=O)[O-])c2C2C=CCC21 (configuration not stated),-9.8,98.6*,nt,nt,nt,-2.4,100.4*,91.2*
c1ccc(-c2nc(NCC3CCCO3)c3ccccc3n2)nc1 (configuration not stated),-3.4,88.7*,4.2,-0.2,-18.8,-3.1,-8.2,1.9
CN(c1ccc(F)cc1)S(=O)(=O)c1ccc(Cl)c(C(=O)Nc2ccncc2)c1,0.0,86.7*,18.9,4.6,-78.4,-7.1,53.5,60.3
CC12CCC(=O)N1C(C(=O)Nc1nc3ccc(Cl)cc3s1)CS2 (configuration not stated),-3.2,-9.1,0.7,-0.4,-4.2,-3.4,nt,nt
CCN(CC(=O)Nc1ccc(OC)cc1)C(=O)c1ccc(N2CCCC2=O)cc1,-4.0,-2.0,-2.4,1.0,20.5,-0.1,nt,nt
Nc1nc(=S)c2ncn(C3OC(CO)C(O)C3O)c2[nH]1 (configuration not stated),10.8,57.2,nt,3.6,nt,-11.9,37.0,5.0

# Screening results as filed in PubChem.
